Test results reported in ChEMBL document CHEMBL1649064, “Antimalarial activity of novel 5-aryl-8-aminoquinoline derivatives” (J Med Chem, 2011).
Converted amounts (≈) assume the structure as drawn. The source made the active and inactive calls. The calls are words filed in the database; no cut-off is given here.

Key:
RAW264.7 = test: Cytotoxicity against mouse RAW264.7 cells after 24 hrs by MTT assay; format: cell-based; details: RAW264.7, 24 h
Outline: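 Macrophage line from ATCC, seeded at 2.5 × 10⁴ cells/well and left ~12 h. Drug stocks in DMSO, serially diluted to 0.29-48 μg/mL/well. Exposure 24 h, then drug removed and fresh medium added for a further 24 h recovery. Viability read by MTT. Controls were no-cell background, untreated cells and 0.6% DMSO. Duplicate runs, IC50 from sigmoidal variable-slope fit.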

Plasmodium falciparum [1] = test: Antimalarial activity against mefloquine-resistant Plasmodium falciparum CDC Sierra Leone 1 D6 after 48 hrs by [3H]hypoxanthine uptake assay; format: functional, organism-based
Outline: (§1)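 Compounds dissolved in DMSO, diluted 400-fold in RPMI 1640 with 25 mM Hepes, 32 mM NaHCO₃ and 10% Albumax I, then 2-fold serial dilutions over 11 concentrations. Parasites exposed 48 h at 37 °C under 5% O₂/5% CO₂/90% N₂, then [³H]-hypoxanthine added for a further 18 h. DNA harvested onto glass filters and counted. IC50 from a nonlinear regression logistic dose-response model.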

[2] = Half life in mouse microsomes by LC-MS/MS analysis; format: ADME, Microsome
Outline: (§2)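 Microsomal stability run on a robotic sample processor in 96-well format, following an internal SOP. Parent compound quantified by LC-MS/MS with fast LC gradient or isocratic methods.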

[3] = Half life in human microsomes by LC-MS/MS analysis; format: ADME, Microsome; outline: as §2
Plasmodium falciparum [4] = test: Antimalarial activity against mefloquine-susceptible Plasmodium falciparum CDC Indochina 3 W2 after 48 hrs by [3H]hypoxanthine uptake assay; format: functional, organism-based; outline: as §1
[5] = Therapeutic index, ratio of IC50 for mouse RAW264.7 cells to IC50 for mefloquine-susceptible Plasmodium falciparum CDC Indochina 3 W2; format: cell-based; details: read-out: TI
Outline: (§3)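 RAW 264.7 macrophages seeded at 2.5 × 10⁴ cells/well and pre-incubated about 12 h. Exposed 24 h to 0.29-48 μg/mL of DMSO-dissolved drug, then drug removed, fresh medium added and 24 h recovery. Viability by MTT, with background, untreated and 0.6% DMSO controls. Duplicate runs, IC50 by sigmoidal variable-slope fit. Index is the macrophage IC50 over the P. falciparum IC50.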

Plasmodium berghei [6] = test: Prophylactic antimalarial activity against Plasmodium berghei infected Exoerythrocytic mouse model; format: functional
Outline: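 Mice infected with P. berghei sporozoites by intravenous inoculation. Compounds given orally once daily for 3 days at up to 320 mg/kg/day. Read-out was cure and delay of patency in groups of 4 mice.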

[7] = Therapeutic index, ratio of IC50 for mouse RAW264.7 cells to IC50 for mefloquine-resistant Plasmodium falciparum CDC Sierra Leone 1 D6; format: cell-based; details: read-out: TI; outline: as §3
Plasmodium berghei [8] = test: Prophylactic antimalarial activity against Plasmodium berghei infected Exoerythrocytic mouse model at 320 mg/kg, po for 3 days; format: functional, organism-based; parameters: dose 320 mg/kg
Outline: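 Mice infected with P. berghei sporozoites by intravenous inoculation. Compound given orally daily for 3 days. Read-outs were cure and delay of patency.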

Compound | IC50 (RAW264.7) | IC50 (Plasmodium falciparum [1]) | half-life [2] | half-life [3] | IC50 (Plasmodium falciparum [4]) | selectivity ratio [5] | MAC (Plasmodium berghei [6]) | MTD (Plasmodium berghei [6]) | selectivity ratio [7] | Activity (Plasmodium berghei [8])
COc1cc(C)c2c(Oc3cccc(C(F)(F)F)c3)c(OC)cc(NC(C)CCCN)c2n1 (stereo not drawn) [TAFENOQUINE] | 5.9 µg/mL (≈ 12.7 µM) | 2.7 µg/mL (≈ 5.83 µM) | > 1 h | > 1 h | 0.8 µg/mL (≈ 1.73 µM) | 7.38 | 7.5 mg/kg/day | 120 mg/kg/day | 2.2 | –
COc1cc(C)c2c(-c3ccc(C(F)(F)F)cc3)c(OC)cc(NC(C)CCCN)c2n1.O=C(O)CCC(=O)O (stereo not drawn) | 1.2 µg/mL | 2.2 µg/mL | > 1 h | > 1 h | 1.3 µg/mL | 0.92 | >480 mg/kg/day | >480 mg/kg/day | 0.54 | inactive
COc1cccc(-c2c(OC)cc(NC(C)CCCN)c3nc(OC)cc(C)c23)c1.O=C(O)CCC(=O)O (stereo not drawn) | 3.1 µg/mL | 2.8 µg/mL | > 1 h | > 1 h | 0.8 µg/mL | 3.87 | >480 mg/kg/day | >480 mg/kg/day | 1.11 | inactive
COc1cc(NC(C)CCCNC(=O)OC(C)(C)C)c2nc(C(F)(F)F)cc(C)c2c1-c1cccc(C(F)(F)F)c1 (stereo not drawn) | > 48 µg/mL | 1.1 µg/mL (≈ 1.88 µM) | 0.3 h | 0.3 h | 2.8 µg/mL (≈ 4.78 µM) | > 17 | >960 mg/kg/day | >960 mg/kg/day | > 39.7 | inactive
COc1cc(NC(C)CCCN)c2nc(C(F)(F)F)cc(C)c2c1-c1cccc(C(F)(F)F)c1.O=C(O)CCC(=O)O (stereo not drawn) | 1.5 µg/mL | 1.4 µg/mL | > 1 h | > 1 h | 0.5 µg/mL | 3 | – | – | 1.07 | –
COc1cc(NC(C)CCCN)c2nc(C(F)(F)F)cc(C)c2c1-c1ccc(C(F)(F)F)cc1.O=C(O)CCC(=O)O (stereo not drawn) | 10.1 µg/mL | 1.7 µg/mL | > 1 h | > 1 h | 0.8 µg/mL | 12.6 | – | – | 5.94 | –
COc1cc(NC(C)CCCN)c2nc(C(F)(F)F)cc(C)c2c1-c1cccc(C)c1.O=C(O)CCC(=O)O (stereo not drawn) | 1.8 µg/mL | 0.2 µg/mL | > 1 h | > 1 h | 0.9 µg/mL | 2 | – | – | 9 | –
COc1cc(C)c2c(-c3ccc(Cl)c(Cl)c3)c(OC)cc(NC(C)CCCN)c2n1.O=C(O)CCC(=O)O (stereo not drawn) | 1.7 µg/mL | 2.9 µg/mL | > 1 h | > 1 h | 1.2 µg/mL | 1.42 | >480 mg/kg/day | 120 mg/kg/day | 0.58 | inactive
COc1cccc(-c2c(OC)cc(NC(C)CCCN)c3nc(C(F)(F)F)cc(C)c23)c1.O=C(O)CCC(=O)O (stereo not drawn) | 1.5 µg/mL | 0.3 µg/mL | > 1 h | > 1 h | 0.6 µg/mL | 2.5 | – | – | 5 | –
COc1cc(NC(C)CCCN)c2ncccc2c1 (stereo not drawn) [PRIMAQUINE] | 38.7 µg/mL (≈ 149 µM) | 2.1 µg/mL (≈ 8.1 µM) | 0.35 h | > 1 h | 0.9 µg/mL (≈ 3.47 µM) | 43 | 60 mg/kg/day | <120 mg/kg/day | 18.4 | –
COc1cc(NC(C)CCCNC(=O)OC(C)(C)C)c2nc(C(F)(F)F)cc(C)c2c1-c1ccc(C(F)(F)F)cc1 (stereo not drawn) | > 48 µg/mL | 1.3 µg/mL (≈ 2.22 µM) | 0.267 h | 0.5 h | 1.4 µg/mL (≈ 2.39 µM) | > 34 | >960 mg/kg/day | >960 mg/kg/day | > 36 | inactive
COc1cc(NC(C)CCCNC(=O)OC(C)(C)C)c2nc(C(F)(F)F)cc(C)c2c1-c1cccc(C)c1 (stereo not drawn) | > 48 µg/mL | 0.2 µg/mL (≈ 0.376 µM) | 0.183 h | 0.217 h | 0.9 µg/mL (≈ 1.69 µM) | > 59 | >960 mg/kg/day | >960 mg/kg/day | > 240 | inactive
COc1cc(NC(C)CCCN)c2nc(C(F)(F)F)cc(C)c2c1-c1ccccc1.O=C(O)CCC(=O)O (stereo not drawn) | 3.1 µg/mL | 2.8 µg/mL | > 1 h | > 1 h | 1.4 µg/mL | 2.21 | >960 mg/kg/day | 480 mg/kg/day | 1.11 | inactive
COc1cc(C)c2c(-c3cccc(C)c3)c(OC)cc(NC(C)CCCN)c2n1.O=C(O)CCC(=O)O (stereo not drawn) | 1.9 µg/mL | 1.3 µg/mL | > 1 h | > 1 h | 0.7 µg/mL | 2.71 | 960 mg/kg/day | 960 mg/kg/day | 1.46 | Active
COc1cccc(-c2c(OC)cc(NC(C)CCCNC(=O)OC(C)(C)C)c3nc(C(F)(F)F)cc(C)c23)c1 (stereo not drawn) | > 80.2 µg/mL | 0.3 µg/mL (≈ 0.548 µM) | 0.133 h | 0.15 h | 0.6 µg/mL (≈ 1.1 µM) | > 134 | >960 mg/kg/day | >960 mg/kg/day | > 267 | inactive
COc1cc(C)c2c(-c3cccc(C(F)(F)F)c3)c(OC)cc(NC(C)CCCN)c2n1.O=C(O)CCC(=O)O (stereo not drawn) | 1.3 µg/mL | 2.7 µg/mL | > 1 h | > 1 h | 1.3 µg/mL | 1 | >480 mg/kg/day | >480 mg/kg/day | 0.48 | inactive
COc1cc(C)c2c(-c3ccccc3)c(OC)cc(NC(C)CCCN)c2n1.O=C(O)CCC(=O)O (stereo not drawn) | 1.9 µg/mL | 3.2 µg/mL | > 1 h | > 1 h | 1.3 µg/mL | 1.46 | – | – | 0.59 | –
